From ChEMBL document CHEMBL4346667 (Eur J Med Chem, 2019)
The source made the active and inactive calls. No cut-off for these calls is given here.

Columns and labels:
Format in all cases: functional
[1] = test system: MCF7; assay: Induction of apoptosis in human MCF7 cells assessed as viable cells at 50 uM after 48 hrs by Annexin V-FITC/propidium iodide staining-based flow cytometric analysis (reference value: 87.9%); details: MCF7, 48 h, read-out: Activity
[2] = test system: MCF7; assay: Induction of apoptosis in human MCF7 cells assessed as early apoptotic cells at 10 uM after 48 hrs by Annexin V-FITC/propidium iodide staining-based flow cytometric analysis (reference value: 9.1%)
How it was run: (§1)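 Log-phase cells seeded in 6-well plates and treated after adhesion; incubated in cycles of 6 h on/6 h off up to 48 h. Collected after PBS washes and trypsin, resuspended in Ca2+-enriched binding buffer. Stained with annexin V (1 µg/mL) plus PI (0.5 µg/mL) 15 min in the dark at room temperature. 10,000 events, FL1 vs FL2. At least three repeats.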

[3] = test system: MCF7; assay: Induction of apoptosis in human MCF7 cells assessed as necrotic cells at 1 uM after 6 hrs by Annexin V-FITC/propidium iodide staining-based flow cytometric analysis (reference value: 0.5%)
[4] = test system: MCF7; assay: Induction of apoptosis in human MCF7 cells assessed as early apoptotic cells at 10 uM after 6 hrs by Annexin V-FITC/propidium iodide staining-based flow cytometric analysis (reference value: 2%); how it was run: as §1
[5] = test system: MCF7; assay: Induction of apoptosis in human MCF7 cells assessed as early apoptotic cells at 5 uM after 6 hrs by Annexin V-FITC/propidium iodide staining-based flow cytometric analysis (reference value: 2%); how it was run: as §1
[6] = test system: MCF7; assay: Induction of apoptosis in human MCF7 cells assessed as necrotic cells at 1 uM after 24 hrs by Annexin V-FITC/propidium iodide staining-based flow cytometric analysis (reference value: 0.1%)
[7] = test system: MCF7; assay: Induction of apoptosis in human MCF7 cells assessed as viable cells at 1 uM after 48 hrs by Annexin V-FITC/propidium iodide staining-based flow cytometric analysis (reference value: 87.9%); details: MCF7, 48 h, read-out: Activity
[8] = test system: MCF7; assay: Induction of apoptosis in human MCF7 cells assessed as early apoptotic cells at 50 uM after 24 hrs by Annexin V-FITC/propidium iodide staining-based flow cytometric analysis (reference value: 2.1%); how it was run: as §1
[9] = test system: MCF7; assay: Induction of apoptosis in human MCF7 cells assessed as necrotic cells at 25 uM after 24 hrs by Annexin V-FITC/propidium iodide staining-based flow cytometric analysis (reference value: 0.1%)
[10] = test system: MCF7; assay: Induction of apoptosis in human MCF7 cells assessed as early apoptotic cells at 1 uM after 48 hrs by Annexin V-FITC/propidium iodide staining-based flow cytometric analysis (reference value: 9.1%); how it was run: as §1
[11] = test system: MCF7; assay: Induction of apoptosis in human MCF7 cells assessed as late apoptotic cells at 5 uM after 24 hrs by Annexin V-FITC/propidium iodide staining-based flow cytometric analysis (reference value: 5.6%); how it was run: as §1
[12] = test system: MCF7; assay: Induction of apoptosis in human MCF7 cells assessed as early apoptotic cells at 50 uM after 48 hrs by Annexin V-FITC/propidium iodide staining-based flow cytometric analysis (reference value: 9.1%); how it was run: as §1
[13] = test system: MCF7; assay: Induction of apoptosis in human MCF7 cells assessed as late apoptotic cells at 10 uM after 48 hrs by Annexin V-FITC/propidium iodide staining-based flow cytometric analysis (reference value: 2.8%); how it was run: as §1
[14] = test system: MCF7; assay: Induction of apoptosis in human MCF7 cells assessed as viable cells at 25 uM after 6 hrs by Annexin V-FITC/propidium iodide staining-based flow cytometric analysis (reference value: 92.8%); details: MCF7, 6 h, read-out: Activity
[15] = test system: MCF7; assay: Induction of apoptosis in human MCF7 cells assessed as viable cells at 25 uM after 48 hrs by Annexin V-FITC/propidium iodide staining-based flow cytometric analysis (reference value: 87.9%); details: MCF7, 48 h, read-out: Activity
[16] = test system: MCF7; assay: Induction of apoptosis in human MCF7 cells assessed as viable cells at 1 uM after 24 hrs by Annexin V-FITC/propidium iodide staining-based flow cytometric analysis (reference value: 92.1%); details: MCF7, 24 h, read-out: Activity
[17] = test system: MCF7; assay: Induction of apoptosis in human MCF7 cells assessed as early apoptotic cells at 1 uM after 6 hrs by Annexin V-FITC/propidium iodide staining-based flow cytometric analysis (reference value: 2%); how it was run: as §1
[18] = test system: MCF7; assay: Induction of apoptosis in human MCF7 cells assessed as necrotic cells at 10 uM after 6 hrs by Annexin V-FITC/propidium iodide staining-based flow cytometric analysis (reference value: 0.5%)
[19] = test system: MCF7; assay: Induction of apoptosis in human MCF7 cells assessed as late apoptotic cells at 2505 uM after 24 hrs by Annexin V-FITC/propidium iodide staining-based flow cytometric analysis (reference value: 5.6%); how it was run: as §1
[20] = test system: MCF7; assay: Induction of apoptosis in human MCF7 cells assessed as early apoptotic cells at 50 uM after 6 hrs by Annexin V-FITC/propidium iodide staining-based flow cytometric analysis (reference value: 2%); how it was run: as §1
[21] = test system: MCF7; assay: Induction of apoptosis in human MCF7 cells assessed as necrotic cells at 5 uM after 24 hrs by Annexin V-FITC/propidium iodide staining-based flow cytometric analysis (reference value: 0.1%)
[22] = test system: MCF7; assay: Antitumor activity against human MCF7 cells xenografted in BALB/c nude mouse assessed as inhibition of tumor growth at 40 mg/kg administered for a week
How it was run: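 Male BALB/c nude mice, 4 weeks old, 15-20 g. Log-phase MCF-7 cells in DMEM, 0.1 mL of 1×10^6 cells/mL, injected subcutaneously into the hind leg. Calipers twice weekly; at about 90 mm3, groups of 5. Vehicle was isotonic saline plus 0.005% DMSO. Injected at 40 mg/kg for a week; tumour volume recorded daily.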

[23] = test system: MCF7; assay: Induction of apoptosis in human MCF7 cells assessed as viable cells at 10 uM after 24 hrs by Annexin V-FITC/propidium iodide staining-based flow cytometric analysis (reference value: 92.1%); details: MCF7, 24 h, read-out: Activity
[24] = test system: MCF7; assay: Cell cycle arrest in human MCF7 cells assessed as accumulation of cells at G2/M phase at 10 uM up to 48 hrs by propidium iodide double staining based flow cytometric analysis
[25] = test system: MCF7; assay: Induction of apoptosis in human MCF7 cells assessed as viable cells at 1 uM after 6 hrs by Annexin V-FITC/propidium iodide staining-based flow cytometric analysis (reference value: 92.8%); details: MCF7, 6 h, read-out: Activity
[26] = test system: MCF7; assay: Induction of apoptosis in human MCF7 cells assessed as necrotic cells at 25 uM after 24 hrs by Annexin V-FITC/propidium iodide staining-based flow cytometric analysis (reference value: 0.2%)
[27] = test system: MCF7; assay: Induction of apoptosis in human MCF7 cells assessed as necrotic cells at 50 uM after 6 hrs by Annexin V-FITC/propidium iodide staining-based flow cytometric analysis (reference value: 0.5%)
[28] = test system: MCF7; assay: Induction of apoptosis in human MCF7 cells assessed as viable cells at 10 uM after 6 hrs by Annexin V-FITC/propidium iodide staining-based flow cytometric analysis (reference value: 92.8%); details: MCF7, 6 h, read-out: Activity
[29] = test system: MCF7; assay: Induction of apoptosis in human MCF7 cells assessed as early apoptotic cells at 1 uM after 24 hrs by Annexin V-FITC/propidium iodide staining-based flow cytometric analysis (reference value: 2.1%); how it was run: as §1
[30] = test system: MCF7; assay: Induction of apoptosis in human MCF7 cells assessed as necrotic cells at 10 uM after 24 hrs by Annexin V-FITC/propidium iodide staining-based flow cytometric analysis (reference value: 0.1%)

SMILES: COc1cc([C@@H]2c3cc4c(cc3[C@@H](O[C@@H]3O[C@@H]5CO[C@@H](C)O[C@H]5[C@H](O)[C@H]3O)[C@H]3COC(=O)[C@H]23)OCO4)cc(OC)c1O [ETOPOSIDE]
- viability at 50 µM [1]: 29.8%
- Activity [2]: 60.5%
- Activity [3]: 0.5%
- Activity [4]: 2.2%
- Activity [5]: 2%
- Activity [6]: 0.2%
- viability at 1 µM [7]: 79.1%
- Activity [8]: 12.4%
- Activity [9]: 1.6%
- Activity [10]: 14.8%
- Activity [11]: 8.4%
- Activity [12]: 57%
- Activity [13]: 17.5%
- viability at 25 µM [14]: 90.6%
- viability at 25 µM [15]: 25.7%
- viability at 1 µM [16]: 90.7%
- Activity [17]: 1.6%
- Activity [18]: 1%
- Activity [19]: 12.7%
- Activity [20]: 2.9%
- Activity [21]: 1.2%
- inhibition in vivo at 40 mg/kg [22]: 43.2%
- viability at 10 µM [23]: 73.9%
- Activity [24]: Active
- viability at 1 µM [25]: 90.8%
- Activity [26]: 0.8%
- Activity [27]: 0.8%
- viability at 10 µM [28]: 87.7%
- Activity [29]: 2.2%
- Activity [30]: 1.4%
